Measurements published in ChEMBL document CHEMBL1146825, “Triaryl methane derivatives as antiproliferative agents” (Bioorg Med Chem Lett, 2004).

Key:
[1] = tested on: NIH3T3; test: Mitogen-induced cell proliferation assay to evaluate the antiproliferative effect in NIH 3T3 cells; type: functional, cell-based; details: Mus musculus
Summary of the method: (§1)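 NIH 3T3 mouse fibroblasts given a mitogenic stimulus (e.g. PDGF or bFGF) for 10 h, then [3H]thymidine added. Cultured a further 21 h at 37 C, 5% CO2, then washed four times with DME. Acid-precipitable radioactivity extracted with cold 10% TCA, neutralized with 0.3 N NaOH, and counted by scintillation.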

[2] = tested on: NIH3T3; test: Percent inhibition at 10 uM determined against mouse NIH 3T3 cells; type: functional; summary of the method: as §1
[3] = tested on: NCI-H460; test: Effect of 25 uM compound on NCI-H460 non-small cell lung cancer cells cycle progression in G0G1 phase by flow cytometry; type: functional, Homo sapiens
Summary of the method: (§2)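 NCI-H460 cells serum-starved 56 h, then released into complete medium containing compound (25 or 50 uM) or 0.1% DMSO vehicle for 16 h. Harvested, washed in cold PBS, fixed in 70% ethanol at 4 C for at least 4 h. Treated with ribonuclease and propidium iodide 30 min at 37 C. DNA content read by flow cytometry; percent of cells in G0-G1, S and G2-M.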

[4] = tested on: NCI-H460; test: Effect of 25 uM compound on NCI-H460 non-small cell lung cancer cells cycle progression in G2M phase by flow cytometry; type: functional, Homo sapiens; summary of the method: as §2
[5] = tested on: NCI-H460; test: Effect of 50 uM compound on NCI-H460 non-small cell lung cancer cells cycle progression in G0G1 phase by flow cytometry; type: functional, Homo sapiens; summary of the method: as §2
[6] = tested on: NCI-H460; test: Effect of 50 uM compound on NCI-H460 non-small cell lung cancer cells cycle progression in G2-M phase by flow cytometry; type: functional, Homo sapiens; summary of the method: as §2
[7] = tested on: NCI-H460; test: Effect of 50 uM compound on NCI-H460 non-small cell lung cancer cells cycle progression in S phase by flow cytometry; type: functional, Homo sapiens; summary of the method: as §2
[8] = tested on: NCI-H460; test: Effect of 25 uM compound on NCI-H460 non-small cell lung cancer cells cycle progression in S phase by flow cytometry; type: functional, Homo sapiens; summary of the method: as §2

SMILES | IC50 [1] [nM] | further results
OC(c1ccccc1)(c1ccccc1)c1ccccc1Cl | 2100 | 
OC(c1ccccc1)(c1ccc(Br)cc1)c1ccc(Br)cc1 | 500 | 
OC(c1ccccc1)(c1ccccc1)C1CCCCC1 | 9500 | 
N#CC(c1ccccc1)(c1ccccc1)C1CCCCC1 | 900 | 
CCOC(=O)C(c1ccccc1)(c1ccccc1)N1CCCCC1 | 2200 | 
CCOC(c1ccccc1)(c1ccccc1)c1ccc(-c2ccccc2)cc1 | 2200 | inhibition at 10 µM [2]: 99%
OC(Cc1ccccc1)(c1ccccc1)c1ccccc1 | 400 | Cell [3]: 46.8%; Cell [4]: 8.57%; Cell [5]: 69.91%; Cell [6]: 5%; Cell [7]: 25.09%; inhibition at 10 µM [2]: 98%; Cell [8]: 44.63%
OC(c1ccccc1)(c1ccccc1)c1ccc(Cl)cc1 | 800 | 
N#CC(c1ccccc1)(c1ccccc1)c1ccccc1Cl | 2200 | 
OC(c1ccccc1)(c1ccccc1)c1cccc2ccccc12 | 1600 | 
Oc1ccccc1C(O)(c1ccccc1)c1ccccc1Cl (stereo not given) | 1000 | inhibition at 10 µM [2]: 99%
Nc1ccc(C(O)(c2ccc(N)cc2)c2ccc(N)cc2)cc1 | 200 | 
OC(c1ccccc1)(c1ccccc1)c1ccc(C(F)(F)F)cc1 | 3100 | 
O=C(O)CC(c1ccccc1)(c1ccccc1)c1ccccc1Cl | 1200 | 
N#CC(c1ccccc1)(c1ccccc1)c1ccc([N+](=O)[O-])cc1 | 1700 | 
Cc1ccc(C(O)(c2ccc(C)cc2)c2ccc(C)cc2)cc1 | 3000 | 
O=[N+]([O-])c1ccc(C(O)(c2ccccc2)c2ccccc2)c(Cl)c1 | 300 | inhibition at 10 µM [2]: 94%
Clc1ccccc1C(c1ccccc1)c1ccccc1 [2-CHLOROPHENYL-BISPHENYLMETHANE(MAJOR)] | 3900 | 
OC(c1ccccc1)(c1ccccc1)c1ccccc1 [TRIPHENYLMETHANOL] | 2000 | inhibition at 10 µM [2]: 99%
